In brackets after ≈: the same amount, converted by molar mass.
Columns and labels:
[1] = Kinetic aqueous solubility; format: physicochemical; conditions: PBS buffer, pH 7.4, aqueous buffer, kinetic from dmso stock
How it was run: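 10 mM DMSO stocks were diluted into PBS pH 7.4 to a 500 μM target and shaken 2 h at room temperature. Samples were vacuum-filtered, diluted with acetonitrile to prevent precipitation, and scanned by UV-vis over 250–500 nm. Concentration was derived from a 3-point calibration at each compound's λmax.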

[2] = Intestinal-specific PAMPA; format: in vitro ADME; conditions: pH 6.5
How it was run: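 Donor solutions at nominal 500 μM came from 10 mM DMSO stocks diluted in phosphate donor buffer, pH 6.5. The acceptor buffer held 5% DMSO. The membrane was phosphatidylcholine plus cholesterol in chloroform/dodecane/hexane (5:25:70 v/v). Plates were incubated 4 h at 37 °C, covered. Acceptor UV-vis absorbance was read over 250–500 nm. Pa was calculated by the Wohnsland–Faller equation from acceptor versus equilibrium absorbance at λmax.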

[3] = system: HeLa (cervical cancers) cells; experiment: MTT antiproliferative assay, HeLa; format: cell-based, human; conditions: for IC50: Homo sapiens, 72 h
How it was run: (§1)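 Cells from ECACC were grown in MEM with 10% FBS, non-essential amino acids and penicillin-streptomycin, at 37 °C and 5% CO2. Cells were seeded at 5000 per well, left overnight, then exposed to test compound 72 h. MTT was added for 4 h, and formazan was dissolved in DMSO (60 min, 37 °C) and read at 545 nm. Compounds giving >50% inhibition at 10 μM were rerun over 0.1–30 μM for IC50. Two independent experiments used five wells each, with cisplatin as positive control.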

[4] = system: MCF7 (breast cancer) cells; experiment: MTT antiproliferative assay, MCF7; format: cell-based, human; conditions: for IC50: MCF-7, MTT, 72 h; for Lipophilic efficiency (LipE = pIC50 – logP): MCF-7
How it was run: as §1

[5] = system: MDA-MB-231 (breast cancer) cells; experiment: MTT antiproliferative assay, MDA-MB-231; format: cell-based, human; conditions: for IC50: Homo sapiens, MDA-MB-231, 72 h, MDA-MB-231, MTT, 72 h; for Lipophilic efficiency (LipE = pIC50 – logP): MDA-MB-231
How it was run: as §1

[6] = system: A2780 (ovarian cancer) cells; experiment: MTT antiproliferative assay, A2780; format: cell-based, human; conditions: for Lipophilic efficiency (LipE = pIC50 – logP): A2780; for IC50: Homo sapiens, A2780, 72 h
How it was run: as §1

Row | Structure (SMILES) | solubility kinetic at 2 h [1] | Papp at 4 h, 500 μM [2] | Lipophilic efficiency (LipE = pIC50 – logP) [3] | IC50 [3] | IC50 ([4]; Homo sapiens, MCF7, 72 h) | Lipophilic efficiency (LipE = pIC50 – logP) [4] | IC50 [5] | Lipophilic efficiency (LipE = pIC50 – logP) [6] | IC50 [6] | Lipophilic efficiency (LipE = pIC50 – logP) [5] | IC50 [4]
1 | C=C(C)[C@@H]1CC[C@@H](C)C[C@H]1OCc1ccc(OC)cc1 [Compound 2c] | 247 ± 2.8 µM (≈ 67.8 µg/mL) | 26.1 ± 5.4 ×10⁻⁶ cm/s | – | – | – | – | – | – | – | – | –
2 | COc1ccc(COC[C@@](O)(CNCc2ccc(F)cc2)[C@@H]2CC[C@@H](C)C[C@H]2OCc2ccc(OC)cc2)cc1 [Compound 51a] | 259 ± 1.3 µM (≈ 143 µg/mL) | 19.7 ± 1.6 ×10⁻⁶ cm/s | −1.08 | 2.8 µM | 1.6 µM | −0.84 | 1.9 µM | −0.80 | 1.5 µM | – | –
3 | C[C@@H]1CC[C@@H]([C@@](O)(CNCc2cccc3ccccc23)COCc2ccccc2)[C@H](OCc2ccccc2)C1 [Compound 41b] | 0.5 ± 0.01 µM (≈ 0.262 µg/mL) | – | −2.27 | 2.5 µM | 5.7 µM | −2.62 | 2.6 µM | −2.48 | 4.1 µM | −2.28 | –
4 | C[C@@H]1CC[C@@H]([C@](O)(CNCc2ccc(F)cc2)COCc2ccc(F)cc2)[C@H](OCc2ccc(F)cc2)C1 [Compound 45a] | 122 ± 4.5 µM (≈ 64.4 µg/mL) | 33.3 ± 3 ×10⁻⁶ cm/s | −1.23 | 2.9 µM | < 1 µM | −0.69 | 1.8 µM | −1.12 | 2.3 µM | −1.02 | 0.84 µM
5 | C[C@@H]1CC[C@@H]([C@](O)(COCc2ccccc2)Cn2ccnc2)[C@H](OCc2ccccc2)C1 [Compound 42b] | 5.2 ± 0.3 µM (≈ 2.26 µg/mL) | – | – | – | – | – | – | – | – | – | –
6 | COc1ccc(CNC[C@](O)(COCc2ccc(OC)cc2)[C@@H]2CC[C@@H](C)C[C@H]2OCc2ccc(OC)cc2)cc1 [Compound 52a] | 107 ± 2.6 µM (≈ 60.3 µg/mL) | 23.7 ± 3.8 ×10⁻⁶ cm/s | −0.57 | 2 µM | 1.4 µM | −0.43 | 1.7 µM | −0.40 | 1.3 µM | −0.50 | –
7 | C[C@@H]1CC[C@@H]([C@](C)(O)CNCc2cccc3ccccc23)[C@H](OCc2ccccc2)C1 [Compound 13a] | 2.1 ± 0.1 µM (≈ 0.877 µg/mL) | – | −1.04 | 5.4 µM | 4.3 µM | −0.94 | 25 µM | – | 13.7 µM | – | –
8 | C[C@@H]1CC[C@@H]([C@](C)(O)Cn2ccnc2)[C@H](OCc2ccccc2)C1 [Compound 14a] | 4.1 ± 0.7 µM (≈ 1.35 µg/mL) | – | – | 24.5 µM | – | – | – | – | – | – | –
9 | COc1ccc(COC[C@@](O)(CNCc2ccccc2)[C@@H]2CC[C@@H](C)C[C@H]2OCc2ccc(OC)cc2)cc1 [Compound 50a] | 202 ± 1 µM (≈ 108 µg/mL) | 32.4 ± 7.6 ×10⁻⁶ cm/s | −1.23 | 3.7 µM | 1.4 µM | −0.83 | 2.2 µM | −0.88 | 1.6 µM | −1.01 | –
10 | C[C@@H]1CC[C@@H]([C@](O)(CNCc2ccccc2)COCc2ccc(F)cc2)[C@H](OCc2ccc(F)cc2)C1 [Compound 44a] | 163 ± 1.6 µM (≈ 83.1 µg/mL) | 28.8 ± 2.9 ×10⁻⁶ cm/s | −0.78 | 1.3 µM | 0.88 µM | −0.59 | 1.5 µM | −1.00 | 2.2 µM | −0.81 | –
11 | C=C(C)[C@@H]1CC[C@@H](C)C[C@H]1OCc1ccccc1 [Compound 2a, O-benzyl isopulegol] | 1.1 ± 0.01 µM (≈ 0.269 µg/mL) | – | – | – | – | – | – | – | – | – | –
12 | COc1ccc(CNC[C@](O)(COCc2ccc(F)cc2)[C@@H]2CC[C@@H](C)C[C@H]2OCc2ccc(F)cc2)cc1 [Compound 46a] | 88 ± 0.9 µM (≈ 47.5 µg/mL) | 29.5 ± 3.6 ×10⁻⁶ cm/s | −1.33 | 2.5 µM | < 1 µM | – | 1.9 µM | −1.12 | 1.5 µM | −1.22 | 0.9 µM
13 | C[C@@H]1CC[C@@H]([C@](C)(O)CNCc2ccccc2F)[C@H](OCc2ccccc2)C1 [Compound 9a] | 1.4 ± 0.02 µM (≈ 0.54 µg/mL) | – | −0.09 | 6.5 µM | 8.6 µM | −0.21 | – | – | – | – | –
14 | C=C(COCc1ccccc1)[C@@H]1CC[C@@H](C)C[C@H]1OCc1ccccc1 [Compound 30a] | 40.8 ± 5 µM (≈ 14.3 µg/mL) | – | – | – | – | – | – | – | – | – | –
15 | C[C@@H]1CC[C@@H]([C@@](C)(O)Cn2cnc3ccccc32)[C@H](OCc2ccccc2)C1 [Compound 15b] | 34.6 ± 1.1 µM (≈ 13.1 µg/mL) | 26.3 ± 4.6 ×10⁻⁶ cm/s | 0.06 | 6.5 µM | 9.4 µM | −0.10 | 27.6 µM | – | 10.9 µM | – | –
16 | C[C@@H]1CC[C@@H]([C@](C)(O)Cn2cnc3ccccc32)[C@H](OCc2ccccc2)C1 [Compound 15a] | 38.7 ± 2 µM (≈ 14.6 µg/mL) | 39.3 ± 4.2 ×10⁻⁶ cm/s | – | 11.6 µM | 7 µM | 0.02 | 16.7 µM | – | 12.3 µM | – | –
17 | COc1ccc(CNC[C@@](C)(O)[C@@H]2CC[C@@H](C)C[C@H]2OCc2ccccc2)cc1 [Compound 10a] | 25.7 ± 1 µM (≈ 10.2 µg/mL) | 20.6 ± 1.4 ×10⁻⁶ cm/s | −0.03 | 4.3 µM | 1.9 µM | 0.32 | 5.7 µM | −0.25 | 7.3 µM | −0.15 | –
18 | C=C(COCc1ccc(F)cc1)[C@@H]1CC[C@@H](C)C[C@H]1OCc1ccc(F)cc1 [Compound 30b] | 17.6 ± 0.6 µM (≈ 6.8 µg/mL) | – | – | – | – | – | – | – | – | – | –
19 | COc1ccccc1CNC[C@@](C)(O)[C@@H]1CC[C@@H](C)C[C@H]1OCc1ccccc1 [Compound 12a] | 270 ± 21 µM (≈ 107 µg/mL) | 49.2 ± 4 ×10⁻⁶ cm/s | −0.05 | 4.6 µM | 4.2 µM | −0.01 | 12.8 µM | −0.26 | 7.4 µM | – | –
20 | C[C@@H]1CC[C@@H]([C@](C)(O)CNCc2ccc(F)cc2)[C@H](OCc2ccccc2)C1 [Compound 7a] | 2.5 ± 0.1 µM (≈ 0.964 µg/mL) | – | – | 24.3 µM | 20.3 µM | – | – | – | – | – | –
21 | C[C@@H]1CC[C@@H]([C@@](O)(COCc2ccccc2)Cn2ccnc2)[C@H](OCc2ccccc2)C1 [Compound 42a] | 7.7 ± 0.7 µM (≈ 3.35 µg/mL) | – | – | – | – | – | – | – | – | – | –
22 | C=C(COCc1ccc(OC)cc1)[C@@H]1CC[C@@H](C)C[C@H]1OCc1ccc(OC)cc1 [Compound 30c] | 31.5 ± 1.3 µM (≈ 12.9 µg/mL) | – | – | 24.7 µM | – | – | – | – | – | – | –
23 | C=C(C)[C@@H]1CC[C@@H](C)C[C@H]1OCc1ccc(F)cc1 [Compound 2b] | 90 ± 4.8 µM (≈ 23.6 µg/mL) | 50.7 ± 4.7 ×10⁻⁶ cm/s | – | – | – | – | – | – | – | – | –
24 | C[C@@H]1CC[C@@H]([C@@](O)(CNCc2ccccc2)COCc2ccccc2)[C@H](OCc2ccccc2)C1 [Compound 34b] | 8 ± 1 µM (≈ 3.79 µg/mL) | – | −1.11 | 2.3 µM | 3.7 µM | −1.32 | 3.4 µM | −1.26 | 3.3 µM | −1.28 | –
25 | C[C@@H]1CC[C@@H]([C@](C)(O)CNCc2ccccc2)[C@H](OCc2ccccc2)C1 [Compound 6a] | 3.3 ± 0.01 µM (≈ 1.21 µg/mL) | – | 0.09 | 2.8 µM | 2.3 µM | 0.18 | 3.4 µM | 0.12 | 2.6 µM | 0.01 | –
26 | C[C@@H]1CC[C@@H]([C@](O)(CNCc2cccc3ccccc23)COCc2ccccc2)[C@H](OCc2ccccc2)C1 [Compound 41a] | 1 ± 0.03 µM (≈ 0.524 µg/mL) | – | −2.28 | 2.6 µM | 5.9 µM | −2.64 | 3.6 µM | −2.57 | 5 µM | −2.42 | –
27 | C[C@@H]1CC[C@@H]([C@](O)(CNCc2ccccc2)COCc2ccccc2)[C@H](OCc2ccccc2)C1 [Compound 34a] | 2.8 ± 0.2 µM (≈ 1.33 µg/mL) | – | −1.16 | 2.6 µM | 2 µM | −1.05 | 4 µM | −1.36 | 4.1 µM | −1.35 | –
